The values below come from ChEMBL document CHEMBL1165989, “Characterization of pseudacyclins A-E, a suite of cyclic peptides produced by Pseudallescheria boydii” (J Nat Prod, 2010).

Assay [1] can be described thus: Cytotoxicity against mitogen-activated human lymphocytes by MTT assay. The settings on record: Lymphocyte. Type of assay: cell-based.
The next assay relates to Candida tropicalis. Nature of the assay: Antimicrobial activity against Candida tropicalis. Type of assay: functional, organism-based.
The next assay relates to Enterococcus faecalis. Nature of the assay: Antimicrobial activity against Enterococcus faecalis. The class given is functional, organism-based.
Another assay has as its system Escherichia coli. Nature of the assay: Antimicrobial activity against Escherichia coli. Type of assay: functional, organism-based.
Assay [2] in a line: Inhibition of NO synthase activity in mouse B10R cells assessed as LPS-induced NO production after 24 hrs. Type of assay: cell-based. In outline: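 B10R macrophages stimulated with […] (0.5 µg/mL). NO-synthase activity was read as NO2- production over 24 h, and an IC50 was derived.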
The subject of another assay is Pichia kudriavzevii. Nature of the assay: Antimicrobial activity against Candida krusei. Type of assay: functional, organism-based.
A short description of assay [3]: Cytotoxicity against resting human lymphocytes by MTT assay. Type of assay: cell-based. As to conditions: Lymphocyte.
The test system of a further assay is Candida albicans. Nature of the assay: Antimicrobial activity against Candida albicans. Type of assay: functional, organism-based.
The subject of the next assay is Staphylococcus aureus. Nature of the assay: Antimicrobial activity against Staphylococcus aureus. The class given is functional, organism-based.
A further assay deals with Streptococcus pyogenes. Nature of the assay: Antimicrobial activity against Streptococcus hemolyticus. Type of assay: functional, organism-based.
Another assay relates to Candida parapsilosis. Nature of the assay: Antimicrobial activity against Candida parapsilosis. Type of assay: functional, organism-based.

SMILES strings stand for the structures. Activity calls are given as the source filed them. The rule behind the calls is not given here.

As to `CC[C@H](C)[C@H](NC(C)=O)C(=O)N[C@H]1CCCNC(=O)[C@H]([C@@H](C)CC)NC(=O)[C@H]([C@@H](C)CC)NC(=O)[C@@H]2CCCN2C(=O)[C@@H](Cc2ccccc2)NC1=O` [PSEUDACYCLIN A], the IC50 in assay [1] was 12.9 µM; in assay [2], 41.4 µM; in assay [3], 32 µM. The inhibition result in the assay on Candida tropicalis, in the assay on Enterococcus faecalis, in the assay with Escherichia coli, with Pichia kudriavzevii, with Candida albicans and in the assay with Staphylococcus aureus was “inactive” each time. The inhibition entry in the assay with Streptococcus pyogenes and in the assay with Candida parapsilosis was “inactive” throughout.
